Source: article PMC6996349 (Hepatology Communications, 2019)

Legend:
NASH patients [1] = conditions: 1.8 or 2.7 g/day, 1 year; cited from earlier work
[2] = system: subjects with elevated triglycerides; conditions: 4 g/day oral; cited from earlier work
ob/ob mice = test: Glucose metabolism and insulin resistance in ob/ob mice; format: in vivo; conditions: for Glucose metabolism, effect: fenofibrate 100, pioglitazone 30 mg/kg/d in diet
Procedure, shortened: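 Male ob/ob mice aged 6-8 weeks, n = 10/group, either untreated or given test compound at 135 mg/kg/d in the diet for 5 weeks. Reference-agent groups were also dosed in the diet. Blood glucose, insulin, HbA1c and HOMA-IR were measured after 4 weeks on tail-vein EDTA blood taken after a 4-h fast. Body weight was recorded between 8 and 9 am. Mean ± SEM; Kruskal-Wallis then Mann-Whitney U.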

NASH patients [3] = conditions: PIVENS study; cited from earlier work
APOE*3Leiden.CETP mice [4] = format: in vivo
Procedure, shortened: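 High-fat/cholesterol-fed male APOE*3Leiden.CETP mice aged 8-15 weeks, n = 12/group, given corn-oil vehicle or test compound at 112 mg/kg/d by daily oral gavage for 20 weeks. Liver cross sections were stained with H&E or sirius red and scored with an adapted human NASH grading system. Hepatic lipids were determined biochemically. Body weight was monitored regularly. Mean ± SEM; nonparametric group comparisons.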

APOE*3Leiden.CETP mice [5] = test: Hepatic lipotoxic lipid species; format: in vivo; conditions: 20 weeks, versus control
Procedure, shortened: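 Male APOE*3Leiden.CETP mice aged 8-15 weeks on a high-fat diet (24% wt/wt lard, 1% wt/wt cholesterol), n = 12/group. Mice received daily corn-oil vehicle gavage or test compound at 112 mg/kg/d by oral gavage for 20 weeks, starting with the diet. Harvested livers underwent lipidomics and reduced/oxidized glutathione assays. Mean ± SEM; Kruskal-Wallis then Mann-Whitney U.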

[6] = 20 weeks, icosabutate 112 mg/kg/d, rosiglitazone 13 mg/kg/d

In the case of CC/C=C\C/C=C\C/C=C\C/C=C\C/C=C\CCCC(=O)OCC [EPA ethyl ester, eicosapentaenoic acid (EPA) ethyl ester], the “Effect on liver histology” value (NASH patients [1]) is listed as “no effect” and the “Major adverse cardiovascular events, effect” value [2] is listed as “markedly reduce”.
In the case of CCc1ccc(CCOc2ccc(CC3SC(=O)NC3=O)cc2)nc1 (stereo not shown) [pioglitazone], the “Plasma adiponectin, increase versus control” value (ob/ob mice; after 4 weeks of treatment) is reported as 4.5 fold, the “HOMA‐IR, change versus control” value (ob/ob mice; after 4 weeks of treatment, icosabutate 135, pioglitazone 30 mg/kg/d) is reported as −97% and the “Glucose metabolism, effect” value (ob/ob mice) is reported as “also improved glucose metabolism”. The “Fibrosis, effect” value (NASH patients [3]) was “without change” and the “Lobular inflammation, effect” value (NASH patients [3]) was “improvements”.
For CN(CCOc1ccc(CC2SC(=O)NC2=O)cc1)c1ccccn1 (stereo not shown) [rosiglitazone], the “Fibrosis, effect” value (APOE*3Leiden.CETP mice [4]; 20 weeks) was “no change”, the “Number of inflammatory cell aggregates, change versus control” value (APOE*3Leiden.CETP mice [4]; 20 weeks) was −67% and the “Serum amyloid A, change versus control” value (APOE*3Leiden.CETP mice [4]; 20 weeks) was −46%. The “Hepatic cholesterol ester, effect” value (APOE*3Leiden.CETP mice [4]; 20 weeks, biochemical analysis of intrahepatic lipids) was “significant reduction”, the “Hepatocellular hypertrophy, change versus control” value (APOE*3Leiden.CETP mice [4]; [6]) was “did not significantly affect” and the “Microvesicular steatosis, change versus control” value (APOE*3Leiden.CETP mice [4]; [6]) was “did not significantly affect”. For the same compound, the “Serum amyloid A” value (APOE*3Leiden.CETP mice [4]; after 20 weeks of treatment, control 29.8 ± 5.0, mean ± SEM) was 16.1 ± 3.3, the “Plasma monocyte chemoattractant protein 1” value (APOE*3Leiden.CETP mice [4]; after 20 weeks of treatment, control 111.5 ± 17.1, mean ± SEM) was 65.1 ± 5.1 and the “Body weight, change versus control” value (APOE*3Leiden.CETP mice [4]; week 16 and 20, data not shown) was “did not significantly increase”. The “Hepatic GSH:GSSG ratio, effect” value (APOE*3Leiden.CETP mice [5]) was “had no effect”, the “Hepatic GSSG, effect” value (APOE*3Leiden.CETP mice [5]) was “had no effect” and the “Hepatic concentration of FFAs, effect” value (APOE*3Leiden.CETP mice [5]) was “had no effect”. For the same compound, the “Hepatic concentration of HETEs (11[R]‐, 12‐, 15[S] isomers), effect” value (APOE*3Leiden.CETP mice [5]) was “significant increase”, the “Hepatic concentration of arachidonic acid, effect” value (APOE*3Leiden.CETP mice [5]) was “had no effect” and the “Hepatic concentration of bile acids, effect” value (APOE*3Leiden.CETP mice [5]) was “had no effect”. For the same compound, the “Hepatic concentration of ceramides, effect” value (APOE*3Leiden.CETP mice [5]) was “had no effect” and the “Hepatic concentration of diacylglycerols (DAGs), effect” value (APOE*3Leiden.CETP mice [5]) was “had no effect”.
For CC(C)OC(=O)C(C)(C)Oc1ccc(C(=O)c2ccc(Cl)cc2)cc1 [fenofibrate], the “Plasma adiponectin, increase versus control” value (ob/ob mice; after 4 weeks of treatment) was “neither fenofibrate nor icosabutate affected”, the “Plasma insulin, change versus control” value (ob/ob mice; after 4 weeks of treatment) was “less pronounced” and the “Reduction of blood glucose AUC (0‐120 minutes) in oral glucose tolerance test” value (ob/ob mice; after 5 weeks of treatment, 2 g/kg glucose, 4-hour fasted) was “less potent effect”. For the same compound, the “Glucose metabolism, effect” value (ob/ob mice) was “also improved glucose metabolism”.
